A selection: hits, their analogues and other compounds. The true share with any hit is near 3.4%.
TMEM16A inh = inhibitors of mouse TMEM16A calcium-activated chloride channel; Q8BHY3; HEK293 TMEM16A/YFP iodide influx fluorescence, ionomycin; normalized B-score (activity score, 25-100; higher = stronger inhibition) at 10 µM; 1.2% of 310,000 active; AID 588511;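 active = ratio plate-corrected score three or more library SD toward inhibition, starting fluorescence score within five deviations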;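 also: score derived from kinetic fluorescence span divided by baseline fluorescence per well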
Target sequence (Q8BHY3 whole entry, looked up): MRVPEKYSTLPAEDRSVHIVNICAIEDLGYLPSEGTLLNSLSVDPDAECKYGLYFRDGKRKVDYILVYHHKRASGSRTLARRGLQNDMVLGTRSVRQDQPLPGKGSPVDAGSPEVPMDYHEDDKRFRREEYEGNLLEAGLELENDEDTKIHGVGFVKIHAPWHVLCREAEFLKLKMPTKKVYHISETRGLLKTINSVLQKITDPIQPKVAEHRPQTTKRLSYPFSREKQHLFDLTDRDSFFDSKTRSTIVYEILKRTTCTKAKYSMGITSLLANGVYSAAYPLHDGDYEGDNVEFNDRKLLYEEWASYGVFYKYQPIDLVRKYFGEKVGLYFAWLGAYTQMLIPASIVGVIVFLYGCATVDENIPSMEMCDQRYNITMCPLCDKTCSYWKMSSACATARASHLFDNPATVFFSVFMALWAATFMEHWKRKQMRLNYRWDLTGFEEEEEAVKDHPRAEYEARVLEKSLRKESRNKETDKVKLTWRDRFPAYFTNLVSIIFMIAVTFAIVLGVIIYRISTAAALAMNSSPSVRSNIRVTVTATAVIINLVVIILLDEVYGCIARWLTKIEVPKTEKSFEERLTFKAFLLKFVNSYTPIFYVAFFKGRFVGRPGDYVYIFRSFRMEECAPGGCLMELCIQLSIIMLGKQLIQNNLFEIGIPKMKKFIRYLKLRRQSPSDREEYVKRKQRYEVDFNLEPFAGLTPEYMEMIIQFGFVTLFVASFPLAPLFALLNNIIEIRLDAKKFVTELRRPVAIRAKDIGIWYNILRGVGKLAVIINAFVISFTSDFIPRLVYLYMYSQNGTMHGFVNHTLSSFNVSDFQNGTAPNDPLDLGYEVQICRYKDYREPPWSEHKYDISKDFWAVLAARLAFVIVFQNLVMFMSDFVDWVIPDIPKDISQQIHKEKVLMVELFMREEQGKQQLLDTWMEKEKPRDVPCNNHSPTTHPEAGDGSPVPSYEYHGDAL
m5-HT2A agonist = mouse HTR2A agonism via beta-arrestin recruitment | P35363 | CHO-K1 mHTR2A beta-arrestin complementation, luminescence; percent of 30 µM serotonin response | activation, % at 7.6 µM | 0.66% of 360,000 active | AID 624169;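 active = activation above a run cutoff, the mean activation of all tested compounds plus 3 SD, cut at about 14% in these data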;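 also: 0% = plate median of compound wells and 100% = 30 µM serotonin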
MC4R antagonist = blocks human MC4R cAMP signaling; 0.48% of 360,000 active; AID 540295; MC4R-expressing cells, MTII-stimulated cAMP, LANCE TR-FRET; P32245; inhibition, % at 6.5 µM;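 active = inhibition above its plate's cutoff, the mean of tested wells on that plate plus 3 SD, cut at about 29% in these data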;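 also: 0% = Melanotan II alone and 100% = Melanotan II plus saturating MCL0020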
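Material: human MC4R-expressing U2OS cells. Probe or stimulus: Melanotan II challenge. Dosing: 6.5 µM single dose. Times: 30-min compound, 1-h challenge, 1-h detection, room temperature. Technique: TR-FRET with Eu-cAMP and labeled anti-cAMP, 671 nm. Replication: singlicate.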
MIN6 prolif = induces beta-cell replication in MIN6 cells | MIN6 cells proliferation, ATPlite luminescence, 48 h; cells starved in 0.2% serum; 100% = growth in 10% serum | proliferation, % at 10 µM | 0.29% of 330,000 active | AID 2380;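 active = compounds whose signal lies at least 3.5 SD above the mean of all wells on their plate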;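 also: 0% = DMSO-treated cells in low-serum medium and 100% = 10% serum control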
TMEM16A act = mouse TMEM16A channel activation, primary screen | B-score at 10 µM | 0.3% of 340,000 active | HEK293 TMEM16A/YFP-H148Q/I152L, iodide quench fluorescence; active compounds read low | Q8BHY3;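 active = fluorescence-ratio B-score plate-corrected deviation score at least 3 library SD below zero, with starting fluorescence score within 5 deviations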;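 also: channel opened by trigger with iodide after compound preincubation; score built on the fluorescence ratio of max minus min over baseline; more negative score means more quench and so TMEM16A activation or potentiation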
MC4R ag barr = human MC4R agonism via beta-arrestin; U2OS MC4R beta-arrestin complementation, luminescence; percent of melanotan II response, DMSO zero; activation, % at 8.9 µM; 0.98% of 360,000 active; AID 540308;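 active = activation above a per-plate cutoff, the mean activation of sample wells on that plate plus 3 SD, cut at about 8% in these data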
cAMP nonselect = nonselective cAMP signaling inhibitor, MC4R antagonist counter-screen. AID 602193. shares compounds with MC4R antagonist. inhibition, % at 6.5 µM. parental U2OS, forskolin cAMP, LANCE TR-FRET. 26% of 1,600 active;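 active = mean inhibition over triplicates above the low-control well mean plus 3 SD, set per campaign, cut at about 13% in these data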;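 also: signal is single emission at 671 nm which falls as cellular cAMP rises; 0% = forskolin-stimulated wells and 100% = buffer without forskolin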
MC4R antag conf = human MC4R cAMP antagonism confirmation | shares compounds with MC4R antagonist | AID 602195 | MC4R-expressing cells, MTII-stimulated cAMP, TR-FRET | 27% of 1,600 active | inhibition, % at 6.5 µM; in the data active = inhibition above about 29%;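 also: 0% = agonist stimulated wells alone and 100% = agonist stimulated wells plus saturating reference antagonist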
The depositor's hits bear a star.

Screening Cc1[nH]nc(S(=O)CC(=O)O)c1[N+](=O)[O-] (centres undefined) returned TMEM16A inh inactive, m5-HT2A agonist 0, MC4R antagonist 31*, MIN6 prolif -2, TMEM16A act inactive, MC4R ag barr 2, cAMP nonselect -1 and MC4R antag conf -11.
Cc1cccc(NS(=O)(=O)c2ccc(C)c(C(=O)NC3CCN(Cc4ccccc4)CC3)c2)c1 was read as m5-HT2A agonist -9, MC4R antagonist 8, TMEM16A act inactive and MC4R ag barr -4.
CCN(CC)C(=O)C(C)N(C#N)c1nc(Cl)nc(N(C)C)n1 (centres undefined) was read as TMEM16A inh inactive, m5-HT2A agonist -3, MC4R antagonist 43*, MIN6 prolif -6, TMEM16A act inactive, MC4R ag barr -2, cAMP nonselect 11 and MC4R antag conf 28.
Screening Cc1ccc(OC(=O)c2sc(Cl)nc2C)cc1C returned TMEM16A inh inactive, m5-HT2A agonist -3, MC4R antagonist 36*, MIN6 prolif 0, TMEM16A act inactive, MC4R ag barr 0, cAMP nonselect 16* and MC4R antag conf 37*.
Screening O=C(NCCS(=O)(=O)N1CCN(c2ccccc2F)CC1)c1ccc2c(c1)OCO2 returned TMEM16A inh inactive, m5-HT2A agonist -6, MC4R antagonist -4, MIN6 prolif 3, TMEM16A act inactive and MC4R ag barr -1.
Screening Cc1ccc(-n2cccc2/C=C2\C(=N)N3N=C(C(C)C)SC3=NC2=O)cc1 returned TMEM16A inh inactive, m5-HT2A agonist 2, MC4R antagonist 73*, MIN6 prolif -4, TMEM16A act inactive, MC4R ag barr -2, cAMP nonselect -3 and MC4R antag conf 20.
For N#Cc1sc(NCc2ccccn2)nc1Cl the results were TMEM16A inh inactive, m5-HT2A agonist -4, MC4R antagonist 10, MIN6 prolif 2, TMEM16A act inactive and MC4R ag barr 0.
Cc1cccc(-n2nnnc2SCC(=O)c2cc(C)n(CC3CCCO3)c2C)c1 (centres undefined) was read as TMEM16A inh inactive, m5-HT2A agonist 4, MC4R antagonist -3, MIN6 prolif -2, TMEM16A act inactive and MC4R ag barr 0.
`O=C(CSc1ccc(-c2cccnc2)nn1)Nc1ccccc1F` gave TMEM16A inh inactive, m5-HT2A agonist 0, MC4R antagonist -2, MIN6 prolif -1, TMEM16A act inactive and MC4R ag barr 2.
CC1CCCC(C)N1C(=O)COC(=O)CNC(=O)c1ccc(Cl)cc1Cl (centres undefined) was read as TMEM16A inh inactive, m5-HT2A agonist -4, MC4R antagonist 29*, MIN6 prolif 2, TMEM16A act inactive, MC4R ag barr -1, cAMP nonselect 18* and MC4R antag conf 19.
CCNC(=O)CSc1nc2cc(S(=O)(=O)Nc3ccc(OC)cc3)ccc2o1 was read as TMEM16A inh inactive, m5-HT2A agonist -3, MC4R antagonist -4, MIN6 prolif -1, TMEM16A act inactive and MC4R ag barr -3.
`CCCN(C(=O)CSc1ccccc1C(=O)O)C1CCS(=O)(=O)C1` (centres undefined) gave m5-HT2A agonist 5, MC4R antagonist 5, MIN6 prolif -1, TMEM16A act inactive and MC4R ag barr 1.
For C=CCN(C(=O)CCc1ccccc1OC)c1nc(-c2ccc(S(C)(=O)=O)cc2)cs1 the results were TMEM16A inh inactive, m5-HT2A agonist 4, MC4R antagonist 31*, MIN6 prolif -1, TMEM16A act inactive, MC4R ag barr 1, cAMP nonselect 0 and MC4R antag conf -3.
`CCCCNC(=O)C1(C)CCC(=O)N1CCc1c[nH]c2ccccc12` (centres undefined) gave m5-HT2A agonist 0.
CCOc1ccc(N(CC(=O)N/N=C/c2cccnc2)S(C)(=O)=O)cc1 was read as TMEM16A inh inactive, m5-HT2A agonist 8, MC4R antagonist 31*, MIN6 prolif -4, TMEM16A act inactive, MC4R ag barr 1, cAMP nonselect -1 and MC4R antag conf 1.
`COc1cc([N+](=O)[O-])cc(/C=N/NC(=O)Cn2nccc2C)c1O` gave TMEM16A inh inactive, m5-HT2A agonist -19, MC4R antagonist 29*, MIN6 prolif -2, TMEM16A act inactive, MC4R ag barr -2, cAMP nonselect -6 and MC4R antag conf -14.
Cc1ccc2cc(CN(c3ccccc3C)S(=O)(=O)c3ccccc3)c(=O)[nH]c2c1 was read as TMEM16A inh inactive, m5-HT2A agonist -3, MC4R antagonist -4, MIN6 prolif -3, TMEM16A act inactive and MC4R ag barr 0.
CN(C(=O)COC(=O)c1cnc(Cl)c(Cl)c1)C1CCCCC1 was read as m5-HT2A agonist 4, MC4R antagonist 40*, MIN6 prolif -7, TMEM16A act inactive, MC4R ag barr -4, cAMP nonselect 22* and MC4R antag conf 39*.
Screening O=C(C(=S)N1CCOCC1)c1c[nH]c2ccccc12 returned TMEM16A inh inactive, m5-HT2A agonist 3, MC4R antagonist 30*, MIN6 prolif -2, TMEM16A act inactive, MC4R ag barr 3, cAMP nonselect 3 and MC4R antag conf 2.
CC(C)(C)OC(=O)[C@H](Cc1ccccc1)NC(=O)c1nc[nH]c1C(=O)NC1CCN(C(=O)OC(C)(C)C)CC1 was read as TMEM16A inh inactive, m5-HT2A agonist 14, MC4R antagonist 37*, MIN6 prolif -8, TMEM16A act inactive, MC4R ag barr 5, cAMP nonselect 7 and MC4R antag conf 5.
Cc1ccc(NC(=O)CN(C)C(=O)Cn2ncc(Cl)c(Cl)c2=O)cc1 was read as TMEM16A inh inactive, m5-HT2A agonist 4, MC4R antagonist 30*, TMEM16A act inactive, MC4R ag barr -1, cAMP nonselect 26* and MC4R antag conf 24.
For Cn1c(CN2CCCC2)nc2cc(NC(=O)c3ccc(Cl)cc3)ccc21 the results were TMEM16A inh inactive, m5-HT2A agonist -1, MC4R antagonist -2, MIN6 prolif 2, TMEM16A act inactive and MC4R ag barr 2.
O=C(CN1C(=O)C2CC=CCC2C1=O)N1CCN(c2ccc([N+](=O)[O-])cc2)CC1 (centres undefined) was read as TMEM16A inh inactive, m5-HT2A agonist 5, MC4R antagonist 31*, MIN6 prolif 0, TMEM16A act inactive, MC4R ag barr 1, cAMP nonselect -4 and MC4R antag conf -17.
For O=C(O)c1ccccc1C(=O)Nc1ccccc1NC(=O)c1ccccc1C(=O)O the results were TMEM16A inh inactive, m5-HT2A agonist 4, MC4R antagonist 18, MIN6 prolif 1, TMEM16A act inactive and MC4R ag barr 1.
